Reference: article PMC11342405 (Bioorganic & medicinal chemistry, 2024)
“Also recorded” adds a separate entry of the source.

What was measured:
HEK-293 cells = assay: Anti-proliferative MTT assay, non-cancerous HEK-293 cells; type: cell-based; conditions: Homo sapiens, HEK293, 72 h, read-out: HEK-293 IC50
Summary of the method: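 HEK-293 cells grown in DMEM with 10% FBS and 1% penicillin/streptomycin, seeded at 2.5 x 10^4 cells/well and allowed 24 h before dosing. Compound (DMSO stock) given at increasing concentrations for 72 h at 37 °C, 5% CO2. MTT (5.4 mg/mL dye solution) was added for 3 h, formazan dissolved in DMSO, and absorbance read at 570 nm. Replicates 6-8; IC50 derived from concentration-response data.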

gankyrin [1] = target: T1, gankyrin (Homo sapiens, UniProt O75832); assay: Cellular thermal shift assay; type: cell-based; conditions: HuH6 cells treated at anti-proliferative IC50 for 5 h, 50-65 °C
T1 sequence (O75832 1-226): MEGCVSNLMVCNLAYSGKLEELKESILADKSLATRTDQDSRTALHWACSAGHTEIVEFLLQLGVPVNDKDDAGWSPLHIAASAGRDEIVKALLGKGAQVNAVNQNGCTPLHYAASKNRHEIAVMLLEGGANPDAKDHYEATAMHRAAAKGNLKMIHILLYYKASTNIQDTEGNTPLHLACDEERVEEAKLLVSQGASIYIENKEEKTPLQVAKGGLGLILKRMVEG
Summary of the method: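 HuH6 cells were exposed to test compound (0.25% DMSO final) or DMSO alone for 5 h, harvested, split into six aliquots and heated at 50, 53, 56, 59, 62 or 65 °C. Lysis was in RIPA with protease/phosphatase inhibitors, 60 min on ice. 15 μg protein was run on reducing SDS-PAGE, transferred to PVDF and probed for gankyrin, with β-actin as reference; HRP secondary and ECL detection.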

gankyrin [2] = target: T1, gankyrin; assay: Circular dichroism of gankyrin; type: binding; conditions: 10 μM gankyrin, 1-100 μM compound, 25 °C
Summary of the method: (§1)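 Recombinant His-tagged protein was expressed in E. coli LOBSTR BL21(DE3) (0.5 mM IPTG, 37 °C, 16 h) and Ni-affinity purified. The tag was removed with TEV, followed by a second HisTrap pass and gel filtration if needed. 10 μM protein in 25 mM Tris, 50 mM NaCl, pH 7.4, alone or with 1, 10 or 100 μM compound. Spectra 195–260 nm in a 1 mm quartz cuvette, six accumulations, 25 °C; α-helical content monitored; triplicate samples.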

[3] = test system: Rb, p53 and gankyrin levels in HuH6 cells; assay: Western blot analysis of TSP levels in HuH6 cells; type: cell-based; conditions: 48 h
Summary of the method: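 HuH6 cells in 10 cm dishes were exposed to varying compound concentrations (0.25% DMSO final) or DMSO only for 48 h. Cells were harvested in cold PBS and lysed in RIPA with protease/phosphatase inhibitors, 60 min on ice. 15 μg protein was resolved under reducing conditions, transferred to PVDF and probed for p53, Rb and gankyrin, with cyclophilin as reference; HRP secondaries, ECL detection. Run in duplicate.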

ANKRA2 = target: T2, ANKRA2 (Homo sapiens, UniProt Q9H9E1); assay: Circular dichroism of ANKRA2; type: binding; conditions: 10 μM ANKRA2, 1-100 μM compound, 25 °C
T2 sequence (Q9H9E1 152-313 limits assumed): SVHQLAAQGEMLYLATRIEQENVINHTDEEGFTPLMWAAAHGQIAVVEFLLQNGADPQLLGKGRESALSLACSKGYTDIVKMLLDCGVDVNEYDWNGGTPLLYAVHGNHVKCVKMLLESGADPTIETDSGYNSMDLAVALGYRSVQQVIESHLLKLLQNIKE
Summary of the method: as §1

HuH6 cells = assay: Cell cycle analysis by flow cytometry in HuH6 cells; type: cell-based; conditions: 3.3 μM, 72 h, vs DMSO
Summary of the method: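 HuH6 cells in 10 cm dishes were exposed to test compound or vehicle (0.25% DMSO final) for 72 h. Cells were harvested in cold PBS, normalized, fixed in 70% ethanol at −20 °C overnight, then stained with PI/RNase for 30 min at 37 °C. DNA content was measured by flow cytometry. Mean ± SD, n = 3; one-way ANOVA, P < 0.05 significant.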

SMILES | IC50 (HEK-293 cells) | gankyrin thermal stability (CETSA) (gankyrin [1]) | effect on gankyrin secondary structure / 3D fold (CD spectra) (gankyrin [2]) | Rb and p53 levels (western blot) [3] | gankyrin levels (western blot) [3] | effect on ANKRA2 secondary structure / 3D fold (CD spectra) (ANKRA2) | number of cells in the G0-G1 phase (HuH6 cells) | number of cells in the S phase (HuH6 cells)
COC(=O)c1ccc(NC(=O)CCC(=O)Nc2ccc(C(=O)OC)cc2)cc1 [Compound 13d, Dimethyl 4,4'-(succinylbis(azanediyl))dibenzoate] | > 50 µM | bind and thermally stabilize gankyrin | decline in secondary structure content; also recorded: significant loss of gankyrin structural integrity | increase in both Rb and p53 levels | relatively constant | no alterations in secondary structure content; also recorded: no significant global structure change | significant increase | significant decrease
COC(=O)c1ccc(C(=O)NCCCNC(=O)c2ccc(C(=O)OC)cc2)cc1 [Compound 10d, Dimethyl 4,4'-((propane-1,3-diylbis(azanediyl))bis(carbonyl))dibenzoate] | > 50 µM |  | reduction in secondary structure content; also recorded: significant loss of gankyrin structural integrity |  |  | no changes in secondary structure content; also recorded: no significant global structure change |  | 
